Source: ChEMBL document CHEMBL1153429, “Structure-based virtual screening of Src kinase inhibitors” (Bioorg Med Chem, 2009)
Values belong to the molecule of their own block, whether it stands above or below them. Active and inactive are the calls of the source. The calls are words filed in the database; no cut-off is given here.

Tests used:
[1] = molecular target: T1, Proto-oncogene tyrosine-protein kinase Src (Homo sapiens, UniProt P12931); experiment: Inhibition of Src kinase at 10 uM
Summary of the method: (§1)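 Kinase reaction with ATP and specific substrate, incubated 1 h at room temperature with test compound (1% DMSO final). Protease solution then added, followed by stabilizer. Read-out by […] at 485/530 nm.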

[2] = molecular target: T1, Proto-oncogene tyrosine-protein kinase Src
[3] = test system: A-431; experiment: Antiproliferative activity against human A431 cells after 72 hrs by SRB assay; type: functional, cell-based
Summary of the method: (§2)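 Cells seeded at 10,000–15,000 per well and held at 37 °C, 5% CO2. After 24 h compound added across a concentration range for 72 h. Cells then fixed with cold 10% TCA and stained with sulforhodamine B (0.4% in 1% acetic acid). Dye solubilized in 10 mM Tris base and absorbance read. GI50 from [(Ti−Tz)/(C−Tz)]×100 = 50. PC3 and SK-BR3 grown in RPMI 1640 with 10% FBS; A431 and MCF-7 in DMEM with 10% FBS.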

[4] = test system: A-431; experiment: Inhibition of EGF-stimulated tyrosine phosphorylation in human A431 cells
[5] = test system: A-431; experiment: Inhibition of ERK phosphorylation in human A431 cells at 0.1 uM after 6 hrs by Western blot analysis; type: cell-based
Summary of the method: (§3)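 PC3 or A431 cells grown 48 h in 6 cm dishes, then exposed to 0.1 µM compound for varying times. Lysed on ice in Tris pH 7.5/NaCl/EDTA/Triton X-100/DTT/PMSF/glycerol with protease inhibitors, then spun. Protein measured by dye-binding assay. Run on 10% SDS-PAGE, blotted to PVDF, blocked 1 h in 5% milk, and probed for phospho and total ERK and p90RSK.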

[6] = test system: SK-BR-3; experiment: Antiproliferative activity against human SKBR3 cells expressing HER2 at < 10 uM after 72 hrs by SRB assay; type: functional, cell-based; summary of the method: as §2
[7] = molecular target: Ribosomal protein S6 kinase alpha-1 (Homo sapiens) (UniProt Q15418); experiment: Inhibition of p90RSK phosphorylation in human A431 cells at 0.1 uM after 6 hrs by Western blot analysis; type: cell-based; details: A-431; summary of the method: as §3
[8] = test system: Rattus norvegicus; experiment: Cmax in Sprague-Dawley rat plasma at 10 mg/kg, iv and po; type: ADME, organism-based; design: dose 10 mg/kg, route oral; details: in vivo
[9] = Tmax in Sprague-Dawley rat at 10 mg/kg, po; type: ADME, organism-based; design: dose 10 mg/kg, route oral; details: in vivo
Summary of the method: (§4)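 Single dose in Sprague–Dawley rats, iv or po. Rats fasted overnight before oral dosing and fed about 2 h after it; no fasting for iv. Approx. 0.3 mL blood drawn from the tail vein into heparin tubes at various times, then centrifuged to plasma and held at −80 °C. Compound measured by LCMS. t1/2 = 0.693/Ke; AUC by linear trapezoidal rule to 5 h plus extrapolation.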

[10] = test system: PC-3; experiment: Antiproliferative activity against human PC3 cells after 72 hrs by SRB assay; type: functional, cell-based; summary of the method: as §2
[11] = molecular target: Ribosomal protein S6 kinase alpha-1 (Homo sapiens) (UniProt Q15418); experiment: Inhibition of p90RSK phosphorylation in human PC3 cells at 0.1 uM by Western blot analysis; type: cell-based; details: PC-3, TDE = time-dependent effect; summary of the method: as §3
[12] = molecular target: Ribosomal protein S6 kinase alpha-1 (Homo sapiens) (UniProt Q15418); experiment: Inhibition of p90RSK phosphorylation in human A431 cells at 0.1 uM by Western blot analysis; type: cell-based; details: A-431, TDE = time-dependent effect; summary of the method: as §3
[13] = Cmax in Sprague-Dawley rat at 5 mg/kg, iv; type: ADME, organism-based; design: dose 5 mg/kg, route intravenous; details: in vivo; summary of the method: as §4
[14] = AUC in Sprague-Dawley rat at 5 mg/kg, iv; type: ADME, organism-based; design: dose 5 mg/kg, route intravenous; details: plasma; summary of the method: as §4
[15] = Cmax in Sprague-Dawley rat at 10 mg/kg, po; type: ADME, organism-based; design: dose 10 mg/kg, route oral; details: in vivo; summary of the method: as §4
[16] = Oral bioavailability in Sprague-Dawley rat at 10 mg/kg, po; type: ADME, organism-based; details: in vivo; summary of the method: as §4
[17] = Tmax in Sprague-Dawley rat at 5 mg/kg, iv; type: ADME, organism-based; design: dose 5 mg/kg, route intravenous; details: in vivo; summary of the method: as §4
[18] = test system: MCF7; experiment: Antiproliferative activity against human MCF7 cells at < 10 uM after 72 hrs by SRB assay; type: functional, cell-based; summary of the method: as §2
[19] = Half life in Sprague-Dawley rat at 5 mg/kg, iv; type: ADME, organism-based; design: dose 5 mg/kg, route intravenous; details: in vivo; summary of the method: as §4
[20] = Tmax in Sprague-Dawley rat plasma at 10 mg/kg, iv and po; type: ADME, organism-based; design: dose 10 mg/kg, route oral
[21] = molecular target: Vascular endothelial growth factor receptor 2 (Homo sapiens) (UniProt P35968); experiment: Inhibition of VEGFR2 at 10 uM; summary of the method: as §1
[22] = Half life in Sprague-Dawley rat at 10 mg/kg, po; type: ADME, organism-based; design: dose 10 mg/kg, route oral; details: in vivo; summary of the method: as §4
[23] = test system: PC-3; experiment: Inhibition of ERK phosphorylation in human PC3 cells at 0.1 uM after 6 hrs by Western blot analysis; type: cell-based; summary of the method: as §3
[24] = molecular target: Epidermal growth factor receptor (Homo sapiens, UniProt P00533)
[25] = test system: PC-3; experiment: Inhibition of ERK phosphorylation in human PC3 cells at 0.1 uM by Western blot analysis; type: cell-based; details: TDE = time-dependent effect; summary of the method: as §3
[26] = AUC in Sprague-Dawley rat at 10 mg/kg, po; type: ADME, organism-based; design: dose 10 mg/kg, route oral; details: plasma; summary of the method: as §4
[27] = molecular target: Ribosomal protein S6 kinase alpha-1 (Homo sapiens) (UniProt Q15418); experiment: Inhibition of p90RSK phosphorylation in human PC3 cells at 0.1 uM after 6 hrs by Western blot analysis; type: cell-based; details: PC-3; summary of the method: as §3
[28] = test system: A-431; experiment: Inhibition of ERK phosphorylation in human A431 cells at 0.1 uM by Western blot analysis; type: cell-based; details: TDE = time-dependent effect; summary of the method: as §3

Chain of Ribosomal protein S6 kinase alpha-1 (Homo sapiens) (Q15418 whole entry): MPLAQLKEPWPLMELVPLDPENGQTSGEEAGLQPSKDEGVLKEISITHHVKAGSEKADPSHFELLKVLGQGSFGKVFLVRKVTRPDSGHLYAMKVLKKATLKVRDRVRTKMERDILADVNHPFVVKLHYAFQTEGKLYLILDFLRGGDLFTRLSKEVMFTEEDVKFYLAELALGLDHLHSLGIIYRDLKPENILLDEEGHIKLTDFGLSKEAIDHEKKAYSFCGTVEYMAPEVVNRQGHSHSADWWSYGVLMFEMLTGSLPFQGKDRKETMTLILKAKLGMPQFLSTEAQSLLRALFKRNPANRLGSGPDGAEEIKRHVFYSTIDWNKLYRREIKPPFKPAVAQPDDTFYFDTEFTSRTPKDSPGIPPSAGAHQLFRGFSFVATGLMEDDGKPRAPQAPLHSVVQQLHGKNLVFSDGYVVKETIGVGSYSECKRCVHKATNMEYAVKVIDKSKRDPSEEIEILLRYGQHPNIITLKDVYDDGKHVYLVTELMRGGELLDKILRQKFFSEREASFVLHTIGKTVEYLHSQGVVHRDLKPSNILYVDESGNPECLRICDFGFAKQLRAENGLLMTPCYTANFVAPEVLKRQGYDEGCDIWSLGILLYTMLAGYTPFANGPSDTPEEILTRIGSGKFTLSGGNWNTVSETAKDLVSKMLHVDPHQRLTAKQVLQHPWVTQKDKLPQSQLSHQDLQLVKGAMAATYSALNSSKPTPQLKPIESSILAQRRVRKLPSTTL
T1 sequence (P12931 2-536 limits assumed): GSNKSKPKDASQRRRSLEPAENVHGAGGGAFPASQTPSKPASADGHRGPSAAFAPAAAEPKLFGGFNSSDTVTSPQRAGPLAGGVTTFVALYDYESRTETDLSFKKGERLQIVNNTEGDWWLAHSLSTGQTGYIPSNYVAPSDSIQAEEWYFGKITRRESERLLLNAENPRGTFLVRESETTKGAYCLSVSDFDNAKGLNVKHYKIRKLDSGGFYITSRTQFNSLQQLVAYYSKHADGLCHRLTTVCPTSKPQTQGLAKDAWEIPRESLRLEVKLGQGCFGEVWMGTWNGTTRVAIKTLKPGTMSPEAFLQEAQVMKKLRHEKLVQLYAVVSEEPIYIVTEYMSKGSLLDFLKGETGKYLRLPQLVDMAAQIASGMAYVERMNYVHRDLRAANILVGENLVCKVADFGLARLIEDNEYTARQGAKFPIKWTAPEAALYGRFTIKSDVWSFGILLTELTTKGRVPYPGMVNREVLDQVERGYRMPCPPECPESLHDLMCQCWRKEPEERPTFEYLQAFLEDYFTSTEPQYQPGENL
Chain of Vascular endothelial growth factor receptor 2 (Homo sapiens) (P35968 whole entry): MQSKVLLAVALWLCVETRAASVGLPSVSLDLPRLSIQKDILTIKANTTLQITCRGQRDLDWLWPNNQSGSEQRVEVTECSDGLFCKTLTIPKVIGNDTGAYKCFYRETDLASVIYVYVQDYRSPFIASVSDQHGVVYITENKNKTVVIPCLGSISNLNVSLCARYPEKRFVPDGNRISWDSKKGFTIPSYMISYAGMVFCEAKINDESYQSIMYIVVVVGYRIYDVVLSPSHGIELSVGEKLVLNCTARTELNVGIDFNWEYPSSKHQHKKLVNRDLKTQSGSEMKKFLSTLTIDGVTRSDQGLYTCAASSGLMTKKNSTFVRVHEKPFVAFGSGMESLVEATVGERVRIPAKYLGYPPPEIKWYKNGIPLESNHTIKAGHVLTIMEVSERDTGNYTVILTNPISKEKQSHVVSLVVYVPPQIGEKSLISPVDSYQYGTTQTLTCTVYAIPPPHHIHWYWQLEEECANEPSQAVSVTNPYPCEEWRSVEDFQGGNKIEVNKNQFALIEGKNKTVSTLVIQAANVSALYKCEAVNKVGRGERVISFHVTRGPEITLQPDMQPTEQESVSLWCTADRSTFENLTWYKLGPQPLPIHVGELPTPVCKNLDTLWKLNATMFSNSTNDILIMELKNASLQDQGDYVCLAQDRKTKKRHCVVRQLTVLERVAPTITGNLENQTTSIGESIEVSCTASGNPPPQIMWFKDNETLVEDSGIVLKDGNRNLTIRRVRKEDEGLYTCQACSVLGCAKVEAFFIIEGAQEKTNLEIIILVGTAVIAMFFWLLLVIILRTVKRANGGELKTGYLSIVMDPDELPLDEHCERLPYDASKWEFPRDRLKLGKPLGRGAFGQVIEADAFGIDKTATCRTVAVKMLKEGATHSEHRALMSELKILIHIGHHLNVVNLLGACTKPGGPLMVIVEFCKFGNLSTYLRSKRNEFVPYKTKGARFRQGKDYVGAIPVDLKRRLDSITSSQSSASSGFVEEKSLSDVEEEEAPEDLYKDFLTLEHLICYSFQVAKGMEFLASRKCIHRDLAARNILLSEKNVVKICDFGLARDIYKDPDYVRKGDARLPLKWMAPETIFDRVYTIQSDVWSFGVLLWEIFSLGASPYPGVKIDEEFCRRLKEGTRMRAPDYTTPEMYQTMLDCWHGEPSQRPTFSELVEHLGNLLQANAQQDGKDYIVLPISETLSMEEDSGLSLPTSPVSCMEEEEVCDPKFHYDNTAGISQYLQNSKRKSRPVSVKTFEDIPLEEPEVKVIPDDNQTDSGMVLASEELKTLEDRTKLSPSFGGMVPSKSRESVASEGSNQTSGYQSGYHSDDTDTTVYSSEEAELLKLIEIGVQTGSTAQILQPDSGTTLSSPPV
Chain of Epidermal growth factor receptor (P00533 whole entry): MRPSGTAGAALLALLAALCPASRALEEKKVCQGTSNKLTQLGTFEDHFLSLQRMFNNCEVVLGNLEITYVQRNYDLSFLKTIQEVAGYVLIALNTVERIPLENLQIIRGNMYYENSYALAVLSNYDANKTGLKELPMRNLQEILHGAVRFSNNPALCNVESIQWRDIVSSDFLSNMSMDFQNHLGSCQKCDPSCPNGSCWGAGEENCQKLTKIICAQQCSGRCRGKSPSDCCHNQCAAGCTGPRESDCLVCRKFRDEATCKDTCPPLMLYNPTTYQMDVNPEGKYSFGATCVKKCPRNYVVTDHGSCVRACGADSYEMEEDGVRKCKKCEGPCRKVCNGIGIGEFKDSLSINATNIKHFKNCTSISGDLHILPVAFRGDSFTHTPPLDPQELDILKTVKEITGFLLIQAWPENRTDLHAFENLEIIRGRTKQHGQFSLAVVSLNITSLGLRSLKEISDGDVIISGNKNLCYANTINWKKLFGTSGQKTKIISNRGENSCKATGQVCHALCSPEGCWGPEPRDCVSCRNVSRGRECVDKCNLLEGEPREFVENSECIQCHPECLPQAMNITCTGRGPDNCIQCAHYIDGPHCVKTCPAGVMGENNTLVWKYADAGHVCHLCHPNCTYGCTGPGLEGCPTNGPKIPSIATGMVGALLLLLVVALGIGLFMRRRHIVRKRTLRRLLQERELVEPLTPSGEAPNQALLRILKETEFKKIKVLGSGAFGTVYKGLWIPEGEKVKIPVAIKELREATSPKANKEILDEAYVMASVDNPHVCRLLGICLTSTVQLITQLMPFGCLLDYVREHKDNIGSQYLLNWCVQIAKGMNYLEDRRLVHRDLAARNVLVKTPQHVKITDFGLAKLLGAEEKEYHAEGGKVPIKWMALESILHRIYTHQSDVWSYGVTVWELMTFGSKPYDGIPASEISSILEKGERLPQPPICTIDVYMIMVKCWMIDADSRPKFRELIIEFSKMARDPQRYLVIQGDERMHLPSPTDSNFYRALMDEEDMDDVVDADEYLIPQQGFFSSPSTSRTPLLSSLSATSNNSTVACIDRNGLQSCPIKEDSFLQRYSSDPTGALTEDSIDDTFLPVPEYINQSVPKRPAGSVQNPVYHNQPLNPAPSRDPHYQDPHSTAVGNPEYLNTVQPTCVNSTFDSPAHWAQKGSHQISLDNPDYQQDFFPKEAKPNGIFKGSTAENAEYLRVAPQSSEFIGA

Compound: CN(C)CCC(=O)Nc1cc2c(Nc3ccc(F)c(Cl)c3)ncnc2cc1OCCCN1CCOCC1
- Activity [1]: Active

Compound: C=CC(=O)Nc1cc2c(Nc3cc(OC)c(Cl)cc3OC)ncnc2cc1OCC1CCN(C)CC1
- Activity [1]: Active

Compound: CCN1CCN(Cc2ccc(-c3cc4c(N[C@@H](C)c5ccccc5)ncnc4[nH]3)cc2)CC1
- Activity [1]: Active

The next lines start with results.

- Activity [1]: Active
- IC50 [2]: 0.3 µM
Compound: COCCOc1cc2ncnc(Nc3ccc(F)c(Cl)c3)c2cc1NC(=O)[C@@H]1CCCN1

- IC50 [4]: 0.78 µM
- IC50 [2]: 0.089 µM
- Activity [7]: Active
- Cmax [8]: 0.4 µM
- Tmax [9]: 4 h
- Activity [11]: tde
- Activity [12]: tde
- Cmax [13]: 2.01 µM
- AUC [14]: 2.4 µg·h/mL
- Cmax [15]: 0.12 µM
- bioavailability [16]: 20.4%
- Tmax [17]: 4.8 min
- half-life [19]: 6.1 h
- Tmax [20]: 1 h
- Activity [21]: inactive
- half-life [22]: 5.4 h
- IC50 [24]: 7.13 µM
- AUC [26]: 1.24 µg·h/mL
- Activity [27]: Active
Compound: COCCOc1cc2ncnc(Nc3c(Cl)ccc4c3OCO4)c2cc1NC(=O)[C@@H]1CCCN1
- Activity [3]: Dose-dependent effect
- Activity [5]: Active
- Activity [6]: inactive
- Activity [10]: Dose-dependent effect
- Activity [18]: inactive
- Activity [23]: Active
- Activity [25]: tde
- Activity [28]: tde
